The source made the active and inactive calls. No cut-off for these calls is given here.
Assays:
MDA-MB-231 [1] = test: Growth inhibition of human MDA-MB-231 cells by MTT assay; type: functional
Method in brief: (§1)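 Cells grown in RPMI 1640 with 10% FBS, plated at 2500 cells/well, treated across a dose range; growth read by MTT. GI50 taken from dose–response curves by nonlinear regression, at least three independent experiments.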

[2] = Growth inhibition of human SKBR3 cells by MTT assay; type: functional; conditions: SK-BR-3; method in brief: as §1
MDA-MB-468 [3] = test: Growth inhibition of human MDA-MB-468 cells by MTT assay; type: functional; method in brief: as §1
MCF7 [4] = test: Growth inhibition of human MCF7 cells by MTT assay; type: functional; method in brief: as §1
[5] = Growth inhibition of human PC3 cells by MTT assay; type: functional; conditions: PC-3; method in brief: as §1
[6] = Growth inhibition of human CWR22Rv1 cells by MTT assay; type: functional, CWR22R; conditions: 22Rv1; method in brief: as §1
LNCaP [7] = test: Growth inhibition of human LNCAP cells by MTT assay; type: functional; method in brief: as §1
PC-3 = test: Inhibition of cell migration of human PC3 cells at 5 uM after 24 hrs by wound healing assay; type: functional, cell-based
Method in brief: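 Cells (5 × 10⁵ per well) grown to confluence, monolayer scratched at time zero, then exposed to 5 μM for 24 h; initial and final wounds photographed at 100×.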

LNCaP [8] = test: Induction of apoptosis in human LNCAP cells assessed as increase in c-PARP formation at 0.6 uM to 20 uM after 24 hrs by SDS-PAGE and Western blotting method; type: functional, cell-based
Method in brief: (§2)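 LNCaP cells (RPMI 1640, 10% FBS) exposed 24 h to 0.6–20 μM, DMSO vehicle control; equal protein on SDS–PAGE, immunoblotted for fAR, Mnk1/2, peIF4E, cyclin D1 and cleaved PARP; β-actin reprobe for loading.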

MDA-MB-231 [9] = test: Effect on total eIF4E protein expression in human MDA-MB-231 cells at 0.63 uM to 20 uM after 24 hrs by SDS-PAGE and Western blotting method; type: functional, cell-based
Method in brief: (§3)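 Breast cancer cells in RPMI 1640 with 10% FBS treated 24 h at indicated concentrations, DMSO vehicle control; equal protein loaded on SDS–PAGE and immunoblotted for Mnk1, Mnk2, peIF4E, eIF4E and cleaved PARP; blots reprobed for GAPDH as loading control.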

LNCaP [10] = test: Induction of apoptosis in human LNCAP cells assessed as reduction in cyclin D1 levels at 0.6 uM to 20 uM after 24 hrs by SDS-PAGE and Western blotting method; type: functional, cell-based; method in brief: as §2
MCF7 [11] = test: Reduction in peIF4E protein expression in human MCF7 cells at 0.63 uM to 20 uM after 24 hrs by SDS-PAGE and Western blotting method; type: functional, cell-based
Method in brief: (§4)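 MCF-7, MDA-MB-231 and MDA-MB-468 cells, kept in RPMI 1640 with 10% FBS, were exposed for 24 h to a range of concentrations, with DMSO vehicle controls. Equal protein from lysates was separated by SDS–PAGE and probed for Mnk1, Mnk2, peIF4E, eIF4E and cPARP. GAPDH reprobing served as loading control.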

MDA-MB-231 [12] = test: Reduction in Mnk1 protein expression in human MDA-MB-231 cells at 0.63 uM to 20 uM after 24 hrs by SDS-PAGE and Western blotting method; type: functional, cell-based; method in brief: as §3
MDA-MB-468 [13] = test: Reduction in peIF4E protein expression in human MDA-MB-468 cells at 0.63 uM to 20 uM after 24 hrs by SDS-PAGE and Western blotting method; type: functional, cell-based; method in brief: as §4
MDA-MB-231 [14] = test: Reduction in Mnk2 protein expression in human MDA-MB-231 cells at 0.63 uM to 20 uM after 24 hrs by SDS-PAGE and Western blotting method; type: functional, cell-based; method in brief: as §3
MDA-MB-468 [15] = test: Effect on total eIF4E protein expression in human MDA-MB-468 cells at 0.63 uM to 20 uM after 24 hrs by SDS-PAGE and Western blotting method; type: functional, cell-based; method in brief: as §3
MCF7 [16] = test: Effect on total eIF4E protein expression in human MCF7 cells at 0.63 uM to 20 uM after 24 hrs by SDS-PAGE and Western blotting method; type: functional, cell-based; method in brief: as §3
MDA-MB-468 [17] = test: Reduction in Mnk2 protein expression in human MDA-MB-468 cells at 0.63 uM to 20 uM after 24 hrs by SDS-PAGE and Western blotting method; type: functional, cell-based; method in brief: as §3
MDA-MB-231 [18] = test: Induction of apoptosis in human MDA-MB-231 cells assessed as increase in c-PARP formation at 0.63 uM to 20 uM after 24 hrs by SDS-PAGE and Western blotting method; type: functional, cell-based; method in brief: as §3
MCF7 [19] = test: Reduction in Mnk2 protein expression in human MCF7 cells at 0.63 uM to 20 uM after 24 hrs by SDS-PAGE and Western blotting method; type: functional, cell-based; method in brief: as §3
MCF7 [20] = test: Reduction in Mnk1 protein expression in human MCF7 cells at 0.63 uM to 20 uM after 24 hrs by SDS-PAGE and Western blotting method; type: functional, cell-based; method in brief: as §3
LNCaP [21] = test: Reduction in Mnk2 protein expression in human LNCAP cells at 0.6 uM to 20 uM after 24 hrs by SDS-PAGE and Western blotting method; type: functional, cell-based; method in brief: as §2
LNCaP [22] = test: Reduction in Mnk1 protein expression in human LNCAP cells at 0.6 uM to 20 uM after 24 hrs by SDS-PAGE and Western blotting method; type: functional, cell-based; method in brief: as §2
MDA-MB-231 [23] = test: Reduction in peIF4E protein expression in human MDA-MB-231 cells at 0.63 uM to 20 uM after 24 hrs by SDS-PAGE and Western blotting method; type: functional, cell-based; method in brief: as §4
MCF7 [24] = test: Induction of apoptosis in human MCF7 cells assessed as increase in c-PARP formation at 0.63 uM to 20 uM after 24 hrs by SDS-PAGE and Western blotting method; type: functional, cell-based; method in brief: as §3
LNCaP [25] = test: Reduction in fAR protein expression in human LNCAP cells at 0.6 uM to 20 uM after 24 hrs by SDS-PAGE and Western blotting method; type: functional, cell-based
Method in brief: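 LNCaP cells were treated for 24 h across 0.6–20 μM, with vehicle (DMSO) controls. Equal protein from lysates was run on SDS–PAGE and immunoblotted for fAR, Mnk1/2, peIF4E, cyclin D1 and cleaved PARP. Blots were reprobed for β-actin as loading control.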

[26] = biological target: T1, Androgen receptor (Homo sapiens) (UniProt P10275); conditions: LNCaP, at 10 µM
T1 sequence (whole entry): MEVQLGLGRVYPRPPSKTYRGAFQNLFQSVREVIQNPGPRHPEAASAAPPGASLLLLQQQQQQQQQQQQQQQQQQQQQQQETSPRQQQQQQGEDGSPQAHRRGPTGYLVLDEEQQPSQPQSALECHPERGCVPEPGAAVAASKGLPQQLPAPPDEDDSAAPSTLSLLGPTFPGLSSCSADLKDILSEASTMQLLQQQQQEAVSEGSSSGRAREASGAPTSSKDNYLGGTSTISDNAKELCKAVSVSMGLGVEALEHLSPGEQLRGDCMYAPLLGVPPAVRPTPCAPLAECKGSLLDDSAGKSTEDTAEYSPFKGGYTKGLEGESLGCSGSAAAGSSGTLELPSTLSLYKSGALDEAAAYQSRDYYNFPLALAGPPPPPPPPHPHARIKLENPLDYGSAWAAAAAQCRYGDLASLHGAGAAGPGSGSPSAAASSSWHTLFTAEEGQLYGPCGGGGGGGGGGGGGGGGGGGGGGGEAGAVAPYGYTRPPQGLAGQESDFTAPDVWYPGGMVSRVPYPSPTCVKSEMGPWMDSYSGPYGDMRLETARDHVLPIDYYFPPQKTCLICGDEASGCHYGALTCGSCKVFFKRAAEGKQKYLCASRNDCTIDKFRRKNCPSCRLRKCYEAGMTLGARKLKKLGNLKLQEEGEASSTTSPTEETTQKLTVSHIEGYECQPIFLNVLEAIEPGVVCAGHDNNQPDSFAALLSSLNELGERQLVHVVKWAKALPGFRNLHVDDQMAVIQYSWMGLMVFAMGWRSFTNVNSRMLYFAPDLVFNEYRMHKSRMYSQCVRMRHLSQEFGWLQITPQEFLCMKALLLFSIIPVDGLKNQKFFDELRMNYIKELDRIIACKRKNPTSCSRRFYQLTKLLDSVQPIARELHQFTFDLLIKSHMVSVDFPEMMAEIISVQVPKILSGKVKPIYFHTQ

LNCaP [27] = test: Effect on total eIF4E protein expression in human LNCAP cells at 0.6 uM to 20 uM after 24 hrs by SDS-PAGE and Western blotting method; type: functional, cell-based
MDA-MB-468 [28] = test: Reduction in Mnk1 protein expression in human MDA-MB-468 cells at 0.63 uM to 20 uM after 24 hrs by SDS-PAGE and Western blotting method; type: functional, cell-based; method in brief: as §3
MDA-MB-468 [29] = test: Induction of apoptosis in human MDA-MB-468 cells assessed as increase in c-PARP formation at 0.63 uM to 20 uM after 24 hrs by SDS-PAGE and Western blotting method; type: functional, cell-based; method in brief: as §3

## CC1=C(/C=C/C(C)=C/C=C/C(C)=C\C(=O)NCCc2ccc(O)cc2)C(C)(C)CC=C1c1cccnc1
MDA-MB-231 [1]
  GI50: 26.9 µM
[2]
  GI50: 42.2 µM
MDA-MB-468 [3]
  GI50: 50.1 µM
MCF7 [4]
  GI50: 8.75 µM

## CC1=C(/C=C/C(C)=C/C=C/C(C)=C\C(=O)Nc2ccc(O)cc2)C(C)(C)CCC1n1ccnc1 (configuration not stated)
MDA-MB-231 [1]
  GI50: 13.1 µM
[2]
  GI50: 3.89 µM
MDA-MB-468 [3]
  GI50: 6.83 µM
[5]
  GI50: 11.7 µM
MCF7 [4]
  GI50: 1.99 µM
[6]
  GI50: 3.89 µM
LNCaP [7]
  GI50: 3.54 µM

## CC1=C(/C=C/C(C)=C/C=C/C(C)=C/C(=O)Nc2ccc(O)cc2)C(C)(C)CCC1 [FENRETINIDE]
MDA-MB-231 [1]
  GI50: 11.1 µM
[2]
  GI50: 3.98 µM
MDA-MB-468 [3]
  GI50: 6.02 µM
MCF7 [4]
  GI50: 4.65 µM

## CC(O)(CS(=O)(=O)c1ccc(F)cc1)C(=O)Nc1ccc(C#N)c(C(F)(F)F)c1 (configuration not stated) [BICALUTAMIDE]
[5]
  GI50: 9.15 µM
[6]
  GI50: 3.81 µM
LNCaP [7]
  GI50: 2.61 µM

## CC1=C(/C=C/C(C)=C/C=C/C(C)=C\C(=O)NCCc2ccc(O)cc2)C(C)(C)CCC1n1ccnc1 (configuration not stated)
MDA-MB-231 [1]
  GI50: 2.88 µM
[2]
  GI50: 1.41 µM
MDA-MB-468 [3]
  GI50: 13.5 µM
MCF7 [4]
  GI50: 1.9 µM

## CC1=C(/C=C/C(C)=C/C=C/C(C)=C\C(=O)NCc2cccc(F)c2)C(C)(C)CCC1n1ccnc1 (configuration not stated)
MDA-MB-231 [1]
  GI50: 1.65 µM
[2]
  GI50: 4.24 µM
MDA-MB-468 [3]
  GI50: 3.09 µM
MCF7 [4]
  GI50: 1.81 µM

## CC1=C(/C=C/C(C)=C/C=C/C(C)=C\C(=O)NCCc2ccc(O)cc2)C(C)(C)CC=C1c1cncnc1
MDA-MB-231 [1]
  GI50: 14.5 µM
[2]
  GI50: 24 µM
MDA-MB-468 [3]
  GI50: 23.4 µM
MCF7 [4]
  GI50: 2.96 µM

## CC1=C(/C=C/C(C)=C/C=C/C(C)=C\C(=O)Nc2ccccc2)C(C)(C)CCC1n1ccnc1 (configuration not stated)
PC-3
  inhibition: Active
LNCaP [8]
  Activity: Active
MDA-MB-231 [9]
  Activity: inactive
MDA-MB-231 [1]
  GI50: 1.74 µM
[2]
  GI50: 1.73 µM
LNCaP [10]
  Activity: Active
MCF7 [11]
  inhibition: Dose-dependent effect
MDA-MB-231 [12]
  inhibition: Dose-dependent effect
MDA-MB-468 [13]
  inhibition: Dose-dependent effect
MDA-MB-231 [14]
  inhibition: Dose-dependent effect
MDA-MB-468 [15]
  Activity: inactive
MCF7 [16]
  Activity: inactive
MDA-MB-468 [3]
  GI50: 2.54 µM
MDA-MB-468 [17]
  inhibition: Dose-dependent effect
MDA-MB-231 [18]
  Activity: Dose-dependent effect
MCF7 [19]
  inhibition: Dose-dependent effect
MCF7 [20]
  inhibition: Dose-dependent effect
LNCaP [21]
  inhibition: Dose-dependent effect
[5]
  GI50: 8.91 µM
MCF7 [4]
  GI50: 1.9 µM
LNCaP [22]
  inhibition: Dose-dependent effect
MDA-MB-231 [23]
  inhibition: Dose-dependent effect
MCF7 [24]
  Activity: Dose-dependent effect
[6]
  GI50: 1.28 µM
LNCaP [25]
  inhibition: Dose-dependent effect
[26]
  inhibition: Active
LNCaP [27]
  Activity: inactive
MDA-MB-468 [28]
  inhibition: Dose-dependent effect
LNCaP [7]
  GI50: 2.69 µM
MDA-MB-468 [29]
  Activity: Dose-dependent effect

## CC1=C(/C=C/C(C)=C/C=C/C(C)=C\C(=O)Nc2ccccc2O)C(C)(C)CCC1n1ccnc1 (configuration not stated)
MDA-MB-231 [1]
  GI50: 4.67 µM
[2]
  GI50: 3.89 µM
MDA-MB-468 [3]
  GI50: 3.03 µM
[5]
  GI50: 15.5 µM
MCF7 [4]
  GI50: 1.09 µM
[6]
  GI50: 2.23 µM
LNCaP [7]
  GI50: 3.23 µM

Source: ChEMBL document CHEMBL3414559, “Novel C-4 heteroaryl 13-cis-retinamide Mnk/AR degrading agents inhibit cell proliferation and migration and induce apoptosis in human breast and prostate cancer cells and suppress growth of MDA-MB-231 human breast and CWR22Rv1 human prostate tumor xenografts in mice” (J Med Chem, 2015)
